The structures appear in SMILES notation. In brackets after ≈: the same amount, converted by molar mass. Several values for one entry are separate records, joined by “and”; a condition that tells them apart may be missing. Identical values can stand only once. Entries after “also recorded” stand apart in the source; their conditions may differ. Like-named read-outs stand apart in the source and are kept apart here.

Data set [1] deals with N. gonorrhoeae F62 ΔlgtD. Nature of the data set: Serum bactericidal assay with pooled normal human serum. The conditions noted are these: CMP-NulO added 15 min before or 15 min after CMP-Neu5Ac; 3.3% and 10% NHS. Type of data set: cell-based, Neisseria gonorrhoeae.
Data set [2] concerns the target T1, N. gonorrhoeae LOS sialyltransferase (Lst) (Neisseria gonorrhoeae, UniProt P72074). Nature of the data set: Utilization of CMP-NulO as substrate by LOS sialyltransferase. Format: biochemical. The conditions noted are these: transfer of NulO to LNnT LOS.
For data set [3], the system named is N. gonorrhoeae H041. Nature of the data set: Mouse vaginal colonization model, wild-type BALB/c mice. Format: in vivo. The conditions noted are these: strain H041; for Efficacy in clearing gonococcal colonization: 10 µg intravaginally daily, wild-type BALB/c mice; for First day with significantly lower CFU counts than saline control: 10 µg/d intravaginally, two-way ANOVA, Dunnett.

In data set [4] the test system is N. gonorrhoeae. Nature of the data set: Mouse vaginal colonization model, Cmah−/− mice. Format: in vivo.
Data set [5] has as its system N. gonorrhoeae H041. To be noted: intravaginal administration; cited from earlier work.
The nature of data set [6]: Stability of CMP-NulOs in solution. Type of data set: physicochemical.
Data set [7] concerns N. gonorrhoeae strain H041. Briefly: Mouse vaginal colonization model, human FH/C4BP transgenic mice. Type of data set: in vivo. The essentials:
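Premarin-treated human FH/C4BP transgenic BALB/c mice, 6-8 weeks old and in diestrus, were infected intravaginally with strain H041 (n=6/group). Test compound was given intravaginally once daily, starting 2 h before infection; the 10 µg dose was given as 1 mg/ml in sterile H2O. Saline was the vehicle control. Bacterial burden was followed over time, and areas under the curve were compared by nonparametric rank sum test.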

Data set [8] deals with N. gonorrhoeae F62 ΔlgtD. Briefly: Silver-stained SDS-PAGE of LOS. Type of data set: cell-based, Neisseria gonorrhoeae. To be noted: media containing CMP-NulO 100 µg/ml. The essentials: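 F62 ΔlgtD was grown in liquid media with or without test compound. Protease K-treated (100 µg/ml) lysates were run on 16.5% Tris-Tricine gels with Tris-Tricine cathode buffer, and LOS was silver-stained. Slower LOS mobility than bacteria grown without test compound was taken to indicate NulO addition.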

For data set [9], the target named is T1, N. gonorrhoeae LOS sialyltransferase (Lst). To be noted: tested as CMP salts; cited from earlier work.
Data set [10] deals with FH purified from human plasma. Briefly: Factor H binding to bacteria by flow cytometry. To be noted: for FH binding (fluorescence) relative to that seen with Neu5Ac substituted LOS / Decrease in FH binding fluorescence relative to Neu5Ac: NulO capped LNnT LOS. Background: Flow cytometry measures light scatter and fluorescence of single cells or particles in a stream.
Data set [11] deals with FH purified from human plasma. The conditions noted are these: compared with Neu5Ac; cited from earlier work.
Data set [12] has as its system N. gonorrhoeae F62 ΔlgtD. The conditions noted are these: bacteria fed with the CMP salts; cited from earlier work.
In data set [13] the test system is N. gonorrhoeae. To be noted: cited from earlier work; for Eradication of oropharyngeal infection: men who have sex with men and commercial sex workers.
Data set [14] deals with N. gonorrhoeae. The conditions noted are these: cited from earlier work.
Setting [15] is: F62 ΔlgtD grown with the CMP-NulO.

T1 sequence (P72074 whole entry): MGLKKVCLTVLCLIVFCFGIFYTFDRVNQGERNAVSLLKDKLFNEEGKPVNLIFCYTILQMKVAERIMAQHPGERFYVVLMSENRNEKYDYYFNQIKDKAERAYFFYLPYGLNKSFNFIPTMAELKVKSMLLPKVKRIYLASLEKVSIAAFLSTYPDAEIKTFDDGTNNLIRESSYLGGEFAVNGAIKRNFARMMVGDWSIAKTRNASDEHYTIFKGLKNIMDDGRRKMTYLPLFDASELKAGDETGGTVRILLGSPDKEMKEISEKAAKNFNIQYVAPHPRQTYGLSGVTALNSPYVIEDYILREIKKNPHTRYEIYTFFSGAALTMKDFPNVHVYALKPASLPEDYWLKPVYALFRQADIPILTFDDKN

`[N-]=[N+]=N[C@@H](C1O[C@](OP(=O)(O)OC[C@H]2O[C@@H](n3ccc(N)nc3=O)C(O)C2O)(C(=O)O)CC(O)[C@H]1O)[C@H](O)CO` (stereo partly drawn) [CMP-Kdn7N3]: the “Prevention of Neu5Ac-mediated serum resistance” value (“Prevention” below) in [1] is “ineffective in preventing CMP-Neu5Ac-mediated serum resistance”. Besides, the “Substrate for Lst” value in [2] is “served as substrates for Lst”.

For `Nc1ccn([C@@H]2O[C@H](COP(=O)(O)O[C@@]3(C(=O)O)C[C@H](O)[C@@H](O)[C@H]([C@H](O)[C@H](O)CO)O3)[C@@H](O)[C@H]2O)c(=O)n1` [CMP-Kdn, CMP-ketodeoxynonulosonate], in data set [1], the “Prevention” value is reported as “effectively prevented Neu5Ac-mediated serum resistance only when added first”. Further, in [3], the “Efficacy in clearing gonococcal colonization” value is reported as “equally efficacious; also recorded: as efficacious as CMP-Leg5,7Ac2” and the “First day with significantly lower CFU counts than saline control” value came to 2 days. For the same molecule, the “Substrate for Lst” value in data set [2] is reported as “served as substrates for Lst”.

For `CC(=O)N[C@@H]([C@@H]1O[C@](OP(=O)(O)OC[C@H]2O[C@@H](n3ccc(N)nc3=O)[C@H](O)[C@@H]2O)(C(=O)O)C[C@H](O)[C@H]1NC(C)=O)[C@@H](C)O` [CMP-Leg5,7Ac2], in data set [1], the “Prevention” value is recorded as “blocked CMP-Neu5Ac-mediated serum resistance when added after CMP-Neu5Ac”. Also, the “AUC (log10 CFU)” value in data set [4] (strain 398078, 10 µg daily) is recorded as “zero”. Moreover, in data set [4] (strain 398078, swabs taken 24 h after infection, 10 µg daily), the “Detection of bacteria in treated animals on day 1” value is “unable to detect”. Besides, in [4] (strains F62 ΔlgtD and H041, 10 µg daily intravaginally), the “Efficacy (rate of clearance and bacterial burden compared to saline)” value is recorded as “effective against both strains”. The “Duration and burden of vaginal colonization of multidrug-resistant N. gonorrhoeae in mice” value in data set [5] was “decreased the duration and reduced the burden of vaginal colonization”. Moreover, the “Percentage of intact CMP-NulO relative to t0” value is “Greater than 90%” in data set [6] (6 weeks at 4 °C, pH 7); “greater than 50%” in data set [6] (1 h, pH 4 (data not shown)); 4% in data set [6] (4 h, pH 4, 37 °C); “about 54%” in data set [6] (24 h at 37 °C, pH 5); “Greater than 90%” in data set [6] (3 days at 20 °C, pH 7). Also, the “Relative stability over all test conditions” value in data set [6] (descending order: CMP-Leg5,7Ac2, CMP-Neu5Ac9N3, CMP-Neu5Ac, CMP-Kdn, pH 4-7, 4-37 °C) is “most stable”. Moreover, in data set [3], the “Efficacy in clearing gonococcal colonization” value is “equally efficacious”. The “First day with significantly lower CFU counts than saline control” value in data set [3] is 1 days. For the same molecule, the Efficacy entry in data set [7] (1 µg/day intravaginally) was “ineffective”; in [7] (5 µg/day intravaginally), “progressively increasing efficacy; also recorded: cleared infection significantly faster”; in data set [7] (10 µg/day intravaginally), “progressively increasing efficacy; also recorded: cleared infection significantly faster”.

Consider `CC(=O)NC1C(OC(C)=O)CC(OP(=O)(O)OCC2OC(n3ccc(N)nc3=O)C(O)C2O)(C(=O)O)OC1C(O)C(O)CO` (stereo not drawn) [CMP-Neu4,5Ac2], for which the “Migration of LOS on silver-stained 16.5% Tricine gel” value in data set [8] is on record as “no change in migration of LOS”.

For the molecule `CC(=O)N[C@H]1[C@H]([C@H](O)[C@H](O)COC(C)=O)O[C@@](OP(=O)(O)OC[C@H]2O[C@@H](n3ccc(N)nc3=O)[C@H](O)[C@@H]2O)(C(=O)O)C[C@@H]1O` [CMP-Neu5,9Ac2], the “Prevention” value in [1] is reported as “rendered F62 ΔlgtD susceptible to 10% NHS, but not 3.3% NHS”. In addition, in [3], the “Efficacy in clearing gonococcal colonization” value is “ineffective”.

Turning to `CC(=O)N[C@H]1[C@H]([C@H](O)[C@H](O)CN=[N+]=[N-])OC(OP(=O)(O)OC[C@H]2O[C@@H](n3ccc(N)nc3=O)[C@H](O)[C@@H]2O)(C(=O)O)C[C@@H]1O` (stereo partly drawn) [CMP-Neu5Ac9N3], in data set [3], the “Efficacy in clearing gonococcal colonization” value is “equally efficacious; also recorded: as efficacious as CMP-Leg5,7Ac2” and the “First day with significantly lower CFU counts than saline control” value stood at 2 days.

On to `CC(=O)N[C@H]([C@@H]1O[C@](OP(=O)(O)OC[C@H]2O[C@@H](n3ccc(N)nc3=O)[C@H](O)[C@@H]2O)(C(=O)O)C[C@H](O)[C@@H]1NC(C)=O)[C@H](C)O` [CMP-Pse5,7Ac2], for which the “Utilization by Lst” value in data set [9] is on record as “not utilized by Lst”.

Turning to `[N-]=[N+]=N[C@@H]([C@H](O)[C@H](O)[C@@H](O)CC(=O)C(=O)O)[C@H](O)CO` [Kdn7N3, 3,7-dideoxy-7-azido-D-glycero-D-galacto-nonulosonic acid], in data set [10] (setting [15]), the “FH binding (fluorescence) relative to that seen with Neu5Ac substituted LOS” value was ~ 60% and ~ 62%.

As for `O=C(O)C(=O)C[C@H](O)[C@@H](O)[C@@H](O)[C@H](O)[C@H](O)CO` [Kdn, 3-deoxy-D-glycero-D-galacto-nonulosonic acid], the “FH binding (fluorescence) relative to that seen with Neu5Ac substituted LOS” value in data set [10] (setting [15]) was ~ 60% and ~ 62%. For the same molecule, in data set [10], the “Decrease in FH binding fluorescence relative to Neu5Ac” value is listed as ~ 40%.

`CC(=O)N[C@@H]([C@@H]1O[C@](O)(C(=O)O)C[C@H](O)[C@H]1NC(C)=O)[C@@H](C)O` [Leg5,7Ac2]: the “FH binding compared with unsialylated bacteria” value in data set [10] (F62 ΔlgtD grown with the CMP-NulO, NulO substituted LOS) is on record as “did not bind FH above levels seen with unsialylated bacteria”. Moreover, the “FH binding to gonococci with NulO capped LNnT LOS” value (“FH binding to gonococci” for short) in [11] is on record as “lack of detectable FH binding”. Further, the “Effect of NulO incorporation into LOS on bacterial resistance to complement” value in [12] is “did not enhance bacterial resistance to complement”. Moreover, the “Utilization by Lst” value in data set [9] was “utilized by Lst”.

As to `CC(=O)N[C@H]1[C@H]([C@H](O)[C@H](O)COC(C)=O)OC(O)(C(=O)O)C[C@@H]1O` (stereo partly drawn) [Neu5,9Ac2], the “FH binding (fluorescence) relative to that seen with Neu5Ac substituted LOS” value in data set [10] (setting [15]) is ~ 30%. For the same molecule, the “Decrease in FH binding fluorescence relative to Neu5Ac” value in data set [10] is reported as ~ 70%.

As to `CC(=O)N[C@H]1[C@H]([C@H](O)[C@H](O)CN=[N+]=[N-])OC(O)(C(=O)O)C[C@@H]1O` (stereo partly drawn) [Neu5Ac9N3], the “FH binding to gonococci” value in [11] is “lack of detectable FH binding”. The “Effect of NulO incorporation into LOS on bacterial resistance to complement” value in [12] is reported as “did not enhance bacterial resistance to complement”. Moreover, the “Utilization by Lst” value in data set [9] is given as “utilized by Lst”.

On to `CO[C@H](CO)[C@@H](O)[C@@H]1OC(O)(C(=O)O)C[C@H](O)[C@H]1NC(=O)CO` (stereo partly drawn) [Neu5Gc8Me, reference compound], for which, in [11], the “FH binding to gonococci” value is “lack of detectable FH binding”. In addition, the “Utilization by Lst” value in [9] is reported as “utilized by Lst”.

Regarding `O=C(CO)N[C@H]1[C@H]([C@H](O)[C@H](O)CO)OC(O)(C(=O)O)C[C@@H]1O` (stereo partly drawn) [Neu5Gc, reference compound], the “FH binding to gonococci” value in [11] is given as “no impact”. Besides, in data set [9], the “Utilization by Lst” value is “utilized by Lst”.

For the molecule `CC[C@H]1OC(=O)[C@@](C)(F)C(=O)[C@H](C)[C@@H](O[C@@H]2O[C@H](C)C[C@H](N(C)C)[C@H]2O)[C@](C)(OC)C[C@@H](C)C(=O)[C@H](C)[C@H]2N(CCCCn3cc(-c4cccc(N)c4)nn3)C(=O)O[C@]12C` [Solithromycin, solithromycin], the “Non-inferiority versus ceftriaxone plus azithromycin” value in data set [13] (phase III trial) was “failed to meet non-inferiority criteria”.

For the molecule `C[C@@H]1CN2c3c(cc4c(N5C(=O)OC[C@@H]5C)noc4c3F)CC3(C(=O)NC(=O)NC3=O)[C@H]2[C@H](C)O1` [Zoliflodacin, zoliflodacin], in [13], the “Treatment of uncomplicated urogenital infections” value is given as “appear promising” and the “Eradication of oropharyngeal infection” value is on record as “failures to eradicate oropharyngeal infection”.

Turning to `C=CC1=C(C(=O)O)N2C(=O)[C@@H](NC(=O)/C(=N\OCC(=O)O)c3csc(N)n3)[C@H]2SC1` [cefixime], the minimum inhibitory concentration (MIC) in [14] (strain SD-1) is 0.125 mg/L (≈ 0.276 µM).

For the molecule `CO/N=C(\C(=O)N[C@@H]1C(=O)N2C(C(=O)O)=C(CSc3nc(=O)c(=O)[nH]n3C)CS[C@H]12)c1csc(N)n1` [ceftriaxone], the MIC was greater than 2 mg/L in [14] (strain CTX-r Spain), 2 to 4 mg/L in data set [14] (strain H041 (WHO X)), 0.094 mg/L (≈ 0.169 µM) in data set [14] (strain SD-1) and 0.38 mg/L (≈ 0.685 µM) in data set [14] (strain UMNJ60_06UM (NJ-60)).

`O=c1ccc2ncc(=O)n3c2n1C[C@H]3CN1CCC(NCc2cc3c(cn2)OCCC3)CC1` [gepotidacin]: in data set [13], the “Treatment of uncomplicated urogenital infections” value was “appear promising” and the “Eradication of oropharyngeal infection” value is given as “failures to eradicate oropharyngeal infection”.

By MIC is commonly meant the smallest concentration in the dilution series that meets the test's criterion for growth inhibition.
